23 compounds from ChEMBL document CHEMBL3046655, “Schiff bases as potential fungicides and nitrification inhibitors” (2009) can be followed below.

Converted amounts (≈) assume the structure as drawn. The source made the active and inactive calls. No cut-off for these calls is given here.

The test system of one experiment is Macrophomina phaseolina. Put plainly: Fungicidal activity against Rhizoctonia bataticola assessed as fungal growth inhibition at 28 degC by poisoned food technique. The conditions noted are these: for EC50: read-out: ED50 (the source's name). In kind it is functional. The method, boiled down:
(§1)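 Poisoned-food assay on PDA. A 5 mm plug from the growing edge of a 2-week colony was placed centrally. Plates were held at 28 °C until control growth was nearly complete. Colony diameter was measured; n=4. Inhibition = (C−T)×100/C, Abbott-corrected; ED50 by probit.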

A further experiment deals with Athelia rolfsii. Put plainly: Fungicidal activity against Athelia rolfsii assessed as fungal growth inhibition at 28 degC by poisoned food technique. In kind it is functional. To be noted: Agroathelia rolfsii; for EC50: read-out: ED50 (the source's name). The method, boiled down:
as §1

Take `O=[N+]([O-])c1cccc(/C=N/c2ccco2)c1`: the EC50 with Macrophomina phaseolina is 17.1 µg/mL (≈ 79.2 µM); in the experiment with Athelia rolfsii it was 201 µg/mL (≈ 930 µM).

For `Fc1ccccc1/N=C/c1c(Cl)cccc1Cl`, the EC50 in the experiment with Macrophomina phaseolina stood at 45 µg/mL (≈ 168 µM); with Athelia rolfsii, 45.6 µg/mL (≈ 170 µM).

As for `O=[N+]([O-])c1cccc(/C=N/c2cccc(F)c2)c1`, the EC50 was 180 µg/mL (≈ 737 µM) in the experiment with Macrophomina phaseolina and 175 µg/mL (≈ 718 µM) in the experiment on Athelia rolfsii.

As for `O=[N+]([O-])c1cccc(/C=N/c2cc(Cl)c(Cl)cc2Cl)c1`, the EC50 with Macrophomina phaseolina was 6.17 µg/mL (≈ 18.7 µM); in the experiment on Athelia rolfsii, 21.7 µg/mL (≈ 65.9 µM).

Consider `Fc1cccc(/N=C/c2c(Cl)cccc2Cl)c1`, for which the EC50 is 54 µg/mL (≈ 201 µM) in the experiment on Macrophomina phaseolina and 87 µg/mL (≈ 324 µM) in the experiment on Athelia rolfsii.

For the compound `Clc1ccc(/C=N/c2cc(Cl)c(Cl)cc2Cl)c(Cl)c1`, the EC50 in the experiment on Macrophomina phaseolina is 3.05 µg/mL (≈ 8.63 µM); in the experiment with Athelia rolfsii it was 24.4 µg/mL (≈ 68.9 µM).

Take `Clc1cccc(Cl)c1/C=N/CCCC/N=C/c1c(Cl)cccc1Cl`: the figures for the EC50 in the experiment with Macrophomina phaseolina and with Athelia rolfsii were 12.4 µg/mL (≈ 30.9 µM) and 22.1 µg/mL (≈ 54.8 µM), respectively.

Consider `Clc1cccc(Cl)c1/C=N/C1CCCCC1/N=C/c1c(Cl)cccc1Cl` (stereo unspecified), for which the EC50 in the experiment with Macrophomina phaseolina stood at 124 µg/mL (≈ 290 µM); in the experiment on Athelia rolfsii it was 39.5 µg/mL (≈ 92.3 µM).

On to `O=[N+]([O-])c1cccc(/C=N/C2CCCCC2/N=C/c2cccc([N+](=O)[O-])c2)c1` (stereo unspecified), for which the ED50 result with Macrophomina phaseolina and in the experiment on Athelia rolfsii was “inactive” each time.

Turning to `Clc1cccc(Cl)c1/C=N/c1ccco1`, the EC50 with Macrophomina phaseolina worked out at 45.7 µg/mL (≈ 190 µM); in the experiment on Athelia rolfsii, 78.3 µg/mL (≈ 326 µM).

As to `O=[N+]([O-])c1cccc(/C=N/CCCC/N=C/c2cccc([N+](=O)[O-])c2)c1`, the ED50 entry in the experiment on Macrophomina phaseolina and in the experiment on Athelia rolfsii was “inactive” throughout.

Take `Fc1ccccc1/N=C/c1ccc(Cl)cc1Cl`: the EC50 in the experiment with Macrophomina phaseolina was found to be 15.6 µg/mL (≈ 58 µM); with Athelia rolfsii, 63.4 µg/mL (≈ 237 µM).

In the case of `O=[N+]([O-])c1cccc(/C=N/c2ccc(F)cc2)c1`, the EC50 was 190 µg/mL (≈ 779 µM) in the experiment on Macrophomina phaseolina and 164 µg/mL (≈ 672 µM) in the experiment with Athelia rolfsii.

With `Clc1ccc(/C=N/CCC/N=C/c2ccc(Cl)cc2Cl)c(Cl)c1`, the EC50 in the experiment with Macrophomina phaseolina came out at 17.8 µg/mL (≈ 45.7 µM); in the experiment with Athelia rolfsii, 27.1 µg/mL (≈ 69.9 µM).

Consider `Fc1ccc(/N=C/c2ccc(Cl)cc2Cl)cc1`, for which the EC50 is 21.8 µg/mL (≈ 81.4 µM) in the experiment on Macrophomina phaseolina and 37.4 µg/mL (≈ 140 µM) with Athelia rolfsii.

For `O=[N+]([O-])c1cccc(/C=N/c2ccccc2F)c1`, the EC50 turned out to be 113 µg/mL (≈ 462 µM) with Macrophomina phaseolina and 160 µg/mL (≈ 656 µM) with Athelia rolfsii.

Turning to `Fc1cccc(/N=C/c2ccc(Cl)cc2Cl)c1`, the EC50 worked out at 600 µg/mL (≈ 2240 µM) in the experiment with Macrophomina phaseolina and 548 µg/mL (≈ 2040 µM) with Athelia rolfsii.

Consider `Fc1ccc(/N=C/c2c(Cl)cccc2Cl)cc1`, for which the results for the EC50 in the experiment on Macrophomina phaseolina and with Athelia rolfsii were 123 µg/mL (≈ 459 µM) and 108 µg/mL (≈ 403 µM), respectively.

As to `CCCCC(O)(Cn1cncn1)c1ccc(Cl)cc1Cl` (stereo unspecified) [HEXACONAZOLE], the EC50 in the experiment on Macrophomina phaseolina was 1.7 µg/mL (≈ 5.41 µM); in the experiment with Athelia rolfsii, 2.3 µg/mL (≈ 7.32 µM).

Take `Clc1ccc(/C=N/C2CCCCC2/N=C/c2ccc(Cl)cc2Cl)c(Cl)c1` (stereo unspecified): the results for the EC50 with Macrophomina phaseolina and with Athelia rolfsii were 18.3 µg/mL (≈ 42.7 µM) and 34.2 µg/mL (≈ 79.9 µM), respectively.

For the compound `O=[N+]([O-])c1cccc(/C=N/CCC/N=C/c2cccc([N+](=O)[O-])c2)c1`, the ED50 result in the experiment on Macrophomina phaseolina and in the experiment with Athelia rolfsii was “inactive” throughout.

`Clc1ccc(/C=N/CCCC/N=C/c2ccc(Cl)cc2Cl)c(Cl)c1`: the EC50 in the experiment with Macrophomina phaseolina is 100 µg/mL (≈ 249 µM); with Athelia rolfsii it was 179 µg/mL (≈ 444 µM).

Take `Clc1ccc(/C=N/c2ccco2)c(Cl)c1`: the EC50 with Macrophomina phaseolina is 23.1 µg/mL (≈ 96.4 µM); with Athelia rolfsii, 35.2 µg/mL (≈ 147 µM).
